Laboratory results taken from PMC3253719 (Anesthesia and Analgesia, 2010).
Where two headings read alike, the source gives them in different places.

Columns and labels:
[1] = test system: rats with spinal nerve ligation; assay: Tactile allodynia, lumbar 5-6 spinal nerve ligation neuropathic pain model; assay type: in vivo, rat; details: for Effect on tactile allodynia: several doses
Summary of the method: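 Male Sprague-Dawley rats (120–150 g). Under isoflurane in 100% O2, the left L6 transverse process was removed and the left L5 and L6 spinal nerves were tightly ligated with 6-0 silk. Neuropathy was confirmed by daily von Frey paw-withdrawal thresholds after ≥30 min acclimation on wire mesh. Compounds were given IP; AM630 (5 mg/kg IP) was given 15 min before the test compound. n = 6–12 per group.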

[2] = test system: naïve rats; assay: Open-field chamber testing; assay type: in vivo, rat; details: 1 mg/kg IP
[3] = test system: central nervous system; details: IP; cited from earlier work
[4] = target: T1, human CB2 receptor (Homo sapiens, UniProt P34972); details: cited from earlier work
[5] = target: T1, human CB2 receptor; details: cited from earlier work; remark: listed apart in the source
[6] = target: T1, human CB2 receptor; details: cited from earlier work; remark: listed apart in the source
[7] = target: T1, human CB2 receptor; details: cited from earlier work; remark: listed apart in the source
[8] = test system: rat CB2 receptors; details: cited from earlier work
[9] = test system: mouse CB2 receptors; details: cited from earlier work
[10] = test system: rodents with spinal nerve ligation; details: cited from earlier work
[11] = test system: human CB2 receptors; details: cited from earlier work
[12] = test system: rat CB2 receptors; details: cited from earlier work; remark: listed apart in the source
[13] = target: T2, rat CB2 receptor (Rattus norvegicus, UniProt Q9QZN9); assay: GTPγ[35S] functional assay, rat CB2; assay type: biochemical
T2 sequence (Q9QZN9 1-360): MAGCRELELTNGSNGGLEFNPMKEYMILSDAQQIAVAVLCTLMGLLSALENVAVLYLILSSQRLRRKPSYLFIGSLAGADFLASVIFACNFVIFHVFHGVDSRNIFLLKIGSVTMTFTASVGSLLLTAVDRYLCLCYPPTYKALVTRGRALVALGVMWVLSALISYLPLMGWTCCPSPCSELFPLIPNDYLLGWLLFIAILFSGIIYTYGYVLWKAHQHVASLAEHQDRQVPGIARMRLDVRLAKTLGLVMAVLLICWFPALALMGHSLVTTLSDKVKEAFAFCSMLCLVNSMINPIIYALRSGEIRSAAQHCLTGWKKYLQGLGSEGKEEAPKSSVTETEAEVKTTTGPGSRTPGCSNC

[14] = target: T2, rat CB2 receptor; assay: cAMP activation assay, rat CB2; assay type: cell-based
[15] = target: T3, human CB1 receptor (Homo sapiens, UniProt P21554); assay: Radioligand competitive binding assay, human CB1; details: Mean Ki Human CB1, [3H]CP 55,940 was used (footnote b)
[16] = target: T1, human CB2 receptor; assay: Radioligand competitive binding assay, human CB2
[17] = target: T4, rat CB1 receptor (Rattus norvegicus, UniProt P20272); assay: Radioligand competitive binding assay, rat CB1
[18] = target: T2, rat CB2 receptor; assay: Radioligand competitive binding assay, rat CB2
[19] = target: T3, human CB1 receptor; assay: GTPγ[35S] functional assay, human CB1; assay type: biochemical
[20] = target: T1, human CB2 receptor; assay: GTPγ[35S] functional assay, human CB2; assay type: biochemical
[21] = target: T4, rat CB1 receptor; assay: GTPγ[35S] functional assay, rat CB1; assay type: biochemical
[22] = target: T4, rat CB1 receptor; assay: cAMP activation assay, rat CB1; assay type: cell-based
[23] = test system: rat CB2 receptors; assay: Erk1/2; assay type: cell-based
[24] = test system: paclitaxel-treated rats; assay: Tactile allodynia, paclitaxel-induced neuropathic pain model in rats; assay type: in vivo, rat; details: IP
Summary of the method: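 Male Sprague-Dawley rats (120–150 g) received paclitaxel 1.0 mg/kg IP daily for 4 days (cumulative 4 mg/kg) in 10% Cremophor EL in saline, 1 mL/kg. Baseline was taken on day 0, then daily von Frey hind-paw thresholds (≥30 min acclimation on wire mesh) until neuropathy was confirmed. The test compound was given IP, compared with vehicle-treated rats; n = 5 per group. Values were expressed as %MPE and AUC.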

[25] = test system: paclitaxel-treated CB2^+/+ mice; assay: Tactile allodynia, paclitaxel-induced neuropathic pain model in CB2^+/+ mice; assay type: in vivo, mouse; details: 10 mg/kg IP
Summary of the method: (§1)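 Male CB2+/+ or CB2−/− mice (20–25 g), bred and genotyped in-house, were used in a paclitaxel-induced neuropathy model. Once allodynia was established, the test compound was given at 10 mg/kg IP. Tactile paw-withdrawal thresholds were measured with von Frey filaments after ≥30 min acclimation on a wire-mesh floor; n = 5 per group.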

[26] = test system: paclitaxel-treated CB2^−/− mice; assay: Tactile allodynia, paclitaxel-induced neuropathic pain model in CB2^−/− mice; assay type: in vivo, mouse; details: 10 mg/kg IP
Summary of the method: as §1

[27] = test system: naïve rats; details: 15 mg/kg IP; historical data ref 24; cited from earlier work

T3 sequence (P21554 whole entry): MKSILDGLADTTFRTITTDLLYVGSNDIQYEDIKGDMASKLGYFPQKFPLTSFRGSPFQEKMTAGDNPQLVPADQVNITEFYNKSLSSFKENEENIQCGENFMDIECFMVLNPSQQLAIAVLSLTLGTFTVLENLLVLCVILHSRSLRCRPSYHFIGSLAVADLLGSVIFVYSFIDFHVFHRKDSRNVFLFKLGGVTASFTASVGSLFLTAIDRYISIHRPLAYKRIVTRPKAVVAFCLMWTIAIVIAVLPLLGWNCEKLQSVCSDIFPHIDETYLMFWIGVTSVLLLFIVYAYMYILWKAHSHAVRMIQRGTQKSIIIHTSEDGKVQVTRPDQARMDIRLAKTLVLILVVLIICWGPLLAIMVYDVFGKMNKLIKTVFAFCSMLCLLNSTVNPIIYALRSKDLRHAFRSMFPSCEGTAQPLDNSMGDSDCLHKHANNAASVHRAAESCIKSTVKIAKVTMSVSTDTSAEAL
T4 sequence (P20272 whole entry): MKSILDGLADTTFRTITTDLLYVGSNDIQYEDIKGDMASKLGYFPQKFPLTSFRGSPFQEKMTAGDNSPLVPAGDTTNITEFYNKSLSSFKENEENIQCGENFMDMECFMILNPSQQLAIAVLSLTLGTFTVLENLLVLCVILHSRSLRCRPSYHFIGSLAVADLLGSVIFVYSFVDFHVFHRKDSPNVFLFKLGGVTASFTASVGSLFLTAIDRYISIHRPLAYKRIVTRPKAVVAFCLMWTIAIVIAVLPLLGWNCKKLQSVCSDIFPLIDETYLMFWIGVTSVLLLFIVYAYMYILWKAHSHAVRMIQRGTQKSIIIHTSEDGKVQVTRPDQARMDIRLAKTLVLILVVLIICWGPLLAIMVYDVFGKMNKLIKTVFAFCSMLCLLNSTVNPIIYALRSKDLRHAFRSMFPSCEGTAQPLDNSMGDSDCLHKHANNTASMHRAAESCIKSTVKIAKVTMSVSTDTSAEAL
T1 sequence (P34972 whole entry): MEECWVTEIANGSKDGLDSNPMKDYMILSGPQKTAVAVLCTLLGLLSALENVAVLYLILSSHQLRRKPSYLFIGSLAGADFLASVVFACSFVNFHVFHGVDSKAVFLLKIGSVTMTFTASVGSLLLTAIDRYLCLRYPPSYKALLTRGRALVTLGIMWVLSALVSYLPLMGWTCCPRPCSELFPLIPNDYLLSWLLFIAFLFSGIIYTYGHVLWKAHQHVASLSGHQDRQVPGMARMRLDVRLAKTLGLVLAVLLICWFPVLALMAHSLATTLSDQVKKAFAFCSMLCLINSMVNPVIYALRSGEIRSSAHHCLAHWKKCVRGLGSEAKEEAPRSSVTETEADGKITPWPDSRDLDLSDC

Cc1c(C(=O)c2cccc3ccccc23)c2cccc3c2n1[C@H](CN1CCOCC1)CO3 [WIN 55,212-2, reference compound]
Adverse effects ([1]; 3 mg/kg IP): immobility and increased sensitivity to noise and handling
Effect on tactile allodynia ([1]; IP): attenuated tactile allodynia in a dose-related manner
ED50 tactile allodynia ([1]; IP, at 15 minutes, 95% CI = 0.5–0.9 mg/kg): 0.7 mg/kg
Effect on exploratory behavior (distance traveled, ambulatory time, vertical movements, zone entries) [2]: significantly decreased exploratory behavior
Doses with adverse effects in the central nervous system [3]: > 1 mg/kg

CN1CCCCC1Cn1cc(C(=O)c2cc([N+](=O)[O-])ccc2I)c2ccccc21 (centres unmarked) [AM1241, (2-iodo-5-nitrophenyl)-[1-(1-methylpiperidin-2-ylmethyl)-1H-indol-3-yl]methanone]
Functional behaviour in fluorometric image plate reader functional assays [4]: apparent antagonist
Functional behaviour in cyclase assays [5]: neutral antagonist
Functional behaviour in cyclase assays at lower forskolin concentrations ([5]; lower forskolin concentrations): agonist
Functional behaviour in Erk activation assays [6]: apparent agonist
Functional behaviour in cAMP inhibition assays, human CB2 [7]: agonist
Functional behaviour in cAMP inhibition assays, rat CB2 [8]: inverse agonist
Functional behaviour in cAMP inhibition assays, mouse CB2 [9]: inverse agonist
Effect on tactile allodynia [10]: attenuated tactile allodynia in a dose-related manner

COc1ccc2c(c1)c(CCN1CCOCC1)c(C)n2C(=O)c1cccc(Cl)c1Cl [L768242]
Functional character at human CB2 [11]: protean agonists
Functional character at rat CB2 [12]: protean agonists

O=C(CCCN1CCC(O)(c2ccc(Cl)cc2)CC1)c1ccc(F)cc1 [haloperidol]
Effect on exploratory behavior (distance traveled, ambulatory time, vertical movements, zone entries) [2]: significantly decreased exploratory behavior

CN1CCCCC1Cn1cc(C(=O)c2cc([N+](=O)[O-])ccc2I)c2ccccc21 (single isomer, unassigned; (+)) [(+)AM1241]
Functional character at human CB2 [11]: protean agonists
Functional character at rat CB2 [12]: protean agonists

CCCCCCC(C)(C)c1ccc([C@@H]2C[C@H](O)CC[C@H]2CCCO)c(O)c1 [CP 55,940, reference compound]
Functional behaviour in GTPγ[35S] assay, rat CB2 [13]: agonist activity
EC50 ([13]; read-out: GTPγ[35S] functional assays Rat CB2 EC50, agonism): 2.3 ± 1.8 nM
GTPγ[35S] functional assays Rat CB2 Emax ([13]; relative to efficacy of CP 55,940): 112%
Functional behaviour in cAMP activation assay, rat CB2 [14]: strong agonist activity
cAMP activation assays Rat CB2 Emax ([14]; forskolin 10 µM, NA = not active at 1 µM): 100%

COc1ccc(C(=O)c2c(C)n(CCN3CCOCC3)c3cc(I)ccc23)cc1 [AM630, reference compound]
Effect on paw withdrawal threshold, given alone ([1]; 5 mg/kg IP): had no effect

CCCCCCN1C(=O)/C(=N\NC(=O)c2ccccc2)c2ccccc21 [MDA19, N′-[(3Z)-1-(1-hexyl)-2-oxo-1,2-dihydro-3H-indol-3-ylidene]benzohydrazide]
Ki [15]: 150 nM
Ki [16]: 43.3 ± 10.3 nM
Ki [17]: 1130 ± 574 nM
Ki [18]: 16.3 ± 2.1 nM
Affinity ratio rat CB2 over rat CB1 ([18]; from Ki values): ~70 fold
EC50 [19]: 922 ± 56 nM
Functional behaviour in GTPγ[35S] assay, human CB1 [19]: agonist
Emax ([19]; read-out: GTPγ[35S] functional assays Human CB1 Emax): 64.5%
EC50 [20]: 83 ± 19 nM
Functional behaviour in GTPγ[35S] assay, human CB2 [20]: agonist
Emax ([20]; read-out: GTPγ[35S] functional assays Human CB2 Emax): 65.4%
EC50 [21]: 427 ± 35 nM
Functional behaviour in GTPγ[35S] assay, rat CB1 [21]: agonist
Emax ([21]; read-out: GTPγ[35S] functional assays Rat CB1 Emax): 54%
EC50 [13]: 19.7 ± 14 nM
Functional behaviour in GTPγ[35S] assay, rat CB2 [13]: inverse agonist
Emax ([13]; read-out: GTPγ[35S] functional assays Rat CB2 Emax): -42%
EC50 [22]: 814 ± 83 nM
Functional behaviour in cAMP activation assay, rat CB1 [22]: agonist
Emax ([22]; read-out: cAMP activation assays Rat CB1 Emax): 89%
Functional behaviour in cAMP activation assay, rat CB2 [14]: no activity
Activation of Erk1/2 after PTX ([23]; 200 ng/mL PTX 16 hours before 10 µM MDA19): blocked
Functional behaviour in Erk1/2 activation (phosphorylation of Erk1/2) ([23]; 10 µM, 30 minutes, CHO-rCB2 cells): behaved as an agonist and induced phosphorylation of Erk1/2
Activation of Erk1/2 after AM630 ([23]; 20 µM AM630 30 minutes before 10 µM MDA19): blocked
Antiallodynic effects compared with 1 mg/kg WIN 55,212-2 IP ([1]; 15 mg/kg IP): not significantly different
Antiallodynic effect, area under the curve ([1]; 15 mg/kg versus 5 mg/kg or vehicle): significantly (P < 0.01) greater antiallodynic effect
Effect on tactile allodynia ([1]; IP): attenuated tactile allodynia in a dose-related manner
Antiallodynic effect after pretreatment with AM630 ([1]; MDA19 10 mg/kg IP, AM630 5 mg/kg IP 15 minutes before, P < 0.05): significantly reversed
Efficacy in attenuating tactile allodynia ([1]; after a 15 mg/kg dose IP): 70% ± 10%
Effect on mechanical allodynia ([24]; versus vehicle-treated rats): suppressed mechanical allodynia
%MPE paw withdrawal threshold AUC versus vehicle ([24]; n = 5 per group): significantly different (P < 0.05)
Effect on mechanical allodynia [25]: suppressed mechanical allodynia
Time of peak effect for reversing mechanical allodynia [25]: 30 min
Effect on mechanical allodynia [26]: had no effect
Effect on exploratory behavior (distance traveled, ambulatory time, vertical movements, zone entries) [27]: had no effect on exploratory behavior
